Values belong to the compound of their own block, whether it stands above or below them.
Tests used:
[1] = Clearance in CD1 mouse at 2 mg/kg, iv and 10 mg/kg, po; format: ADME, organism-based; details: in vivo
How it was run: (§1)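 Male CD1 mice. IV dosing at 2 mg/kg, formulated either in 20% captisol/80% water or in 10% dimethylacetamide/23% water/67% PEG 400. Oral dosing at 10 mg/kg, formulated either in 10% Pluronic F108/90% OraPlus or in 0.1% Tween-80/0.5% CMC in water. Reported: CL, Vss, t1/2 and oral F.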

[2] = Plasma protein binding in po dosed mouse after 4 hrs; format: ADME, organism-based; details: read-out: PPB (converted)
in vivo = details: mouse, adipose tissue fat / plasma, po, 50 mg/kg
[3] = Terminal half life in Sprague-Dawley rat at 2 mg/kg, iv and 10 mg/kg, po; format: ADME, organism-based; details: in vivo, read-out: beta t1/2 (converted)
How it was run: (§2)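 Male Sprague-Dawley rats. IV dosing at 2 mg/kg in DMSO. Oral dosing at 10 mg/kg in 0.1% Tween-80/0.5% CMC/99.4% water. Reported: CL, Vss, t1/2 (terminal t1/2 where marked), MRT and oral F.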

[4] = Oral bioavailability in Sprague-Dawley rat at 10 mg/kg; format: ADME, organism-based; details: in vivo; how it was run: as §2
Plasma [5] = experiment: Free plasma concentration in po dosed mouse after 4 hrs; format: ADME, organism-based; details: in vivo
[6] = Oral bioavailability in CD1 mouse at 10 mg/kg; format: ADME, organism-based; details: in vivo; how it was run: as §1
[7] = Volume of distribution at steady state in CD1 mouse at 2 mg/kg, iv and 10 mg/kg, po; format: ADME, organism-based; details: in vivo, read-out: Vdss; how it was run: as §1
[8] = Clearance in Sprague-Dawley rat at 2 mg/kg, iv and 10 mg/kg, po; format: ADME, organism-based; details: in vivo; how it was run: as §2
[9] = Volume of distribution at steady state in Sprague-Dawley rat at 2 mg/kg, iv and 10 mg/kg, po; format: ADME, organism-based; details: in vivo, read-out: Vdss; how it was run: as §2
[10] = Half life in CD1 mouse at 2 mg/kg, iv and 10 mg/kg, po; format: ADME, organism-based; details: in vivo; how it was run: as §1
[11] = Drug uptake in mouse adipose tissue fat at 30 mg/kg, po after 2 hrs; format: ADME, organism-based; design: dose 30 mg/kg, route oral; details: read-out: Drug uptake
Mus musculus [12] = experiment: Ex vivo inhibition of 11beta-HSD1 in mouse adipose tissue at 30 mg/kg, po after 6 hrs; format: functional
How it was run: (§3)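 Mice dosed orally at 10 or 30 mg/kg. Adipose 11β-HSD1 activity measured ex vivo as percent inhibition.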

[13] = Plasma concentration in mouse at 10 mg/kg, po after 4 hrs; format: ADME, organism-based; design: dose 10 mg/kg, route oral
Mus musculus [14] = experiment: Ex vivo inhibition of 11beta-HSD1 in mouse adipose tissue at 10 mg/kg, po after 4 hrs; format: functional; how it was run: as §3
[15] = Drug uptake in mouse adipose tissue fat at 10 mg/kg, po after 8 hrs; format: ADME, organism-based; design: dose 10 mg/kg, route oral; details: read-out: Drug uptake
[16] = Drug uptake in mouse adipose tissue fat at 10 mg/kg, po after 4 hrs; format: ADME, organism-based; design: dose 10 mg/kg, route oral; details: read-out: Drug uptake
[17] = Plasma concentration in mouse at 30 mg/kg, po after 6 hrs; format: ADME, organism-based; design: dose 30 mg/kg, route oral
Mus musculus [18] = experiment: Ex vivo inhibition of 11beta-HSD1 in mouse adipose tissue at 30 mg/kg, po after 8 hrs; format: functional; how it was run: as §3
Mus musculus [19] = experiment: Ex vivo inhibition of 11beta-HSD1 in mouse adipose tissue at 30 mg/kg, po after 4 hrs; format: functional; how it was run: as §3
[20] = Drug uptake in mouse adipose tissue fat at 30 mg/kg, po after 6 hrs; format: ADME, organism-based; design: dose 30 mg/kg, route oral; details: read-out: Drug uptake
[21] = Drug uptake in mouse adipose tissue fat at 10 mg/kg, po after 6 hrs; format: ADME, organism-based; design: dose 10 mg/kg, route oral; details: read-out: Drug uptake
Mus musculus [22] = experiment: Ex vivo inhibition of 11beta-HSD1 in mouse adipose tissue at 30 mg/kg, po after 2 hrs; format: functional; how it was run: as §3
Mus musculus [23] = experiment: Ex vivo inhibition of 11beta-HSD1 in mouse adipose tissue at 10 mg/kg, po after 2 hrs; format: functional; how it was run: as §3
[24] = Plasma concentration in mouse at 30 mg/kg, po after 8 hrs; format: ADME, organism-based; design: dose 30 mg/kg, route oral
[25] = Plasma concentration in mouse at 10 mg/kg, po after 6 hrs; format: ADME, organism-based; design: dose 10 mg/kg, route oral
[26] = Plasma concentration in mouse at 10 mg/kg, po after 2 hrs; format: ADME, organism-based; design: dose 10 mg/kg, route oral
[27] = target: 11-beta-hydroxysteroid dehydrogenase 1 (Mus musculus, UniProt P50172); experiment: Inhibition of mouse 11beta-HSD1 expressed in Escherichia coli using [3H]cortisone as substrate by scintillation proximity assay
Plasma [28] = experiment: Free plasma concentration in mouse at 30 mg/kg, po after 4 hrs; format: ADME, organism-based; design: dose 30 mg/kg, route oral; details: in vivo
How it was run: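 Mice dosed orally at 30 mg/kg and sampled at 4 h. Free plasma concentration calculated from total plasma level using mouse plasma protein binding.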

[29] = Plasma protein binding in mouse at 30 mg/kg, po after 4 hrs; format: ADME, organism-based; design: dose 30 mg/kg, route oral; details: read-out: PPB (converted)
[30] = Drug uptake in mouse adipose tissue fat at 10 mg/kg, po after 2 hrs; format: ADME, organism-based; design: dose 10 mg/kg, route oral; details: read-out: Drug uptake
[31] = Drug uptake in mouse adipose tissue fat at 30 mg/kg, po after 8 hrs; format: ADME, organism-based; design: dose 30 mg/kg, route oral; details: read-out: Drug uptake
[32] = Drug uptake in mouse adipose tissue fat at 30 mg/kg, po after 4 hrs; format: ADME, organism-based; design: dose 30 mg/kg, route oral; details: read-out: Drug uptake
[33] = Plasma concentration in mouse at 30 mg/kg, po after 2 hrs; format: ADME, organism-based; design: dose 30 mg/kg, route oral
[34] = Plasma concentration in mouse at 10 mg/kg, po after 8 hrs; format: ADME, organism-based; design: dose 10 mg/kg, route oral
[35] = Plasma concentration in mouse at 30 mg/kg, po after 4 hrs; format: ADME, organism-based; design: dose 30 mg/kg, route oral
[36] = Half life in Sprague-Dawley rat at 2 mg/kg, iv and 10 mg/kg, po; format: ADME, organism-based; details: in vivo; how it was run: as §2

11-beta-hydroxysteroid dehydrogenase 1, sequence (P50172 whole entry): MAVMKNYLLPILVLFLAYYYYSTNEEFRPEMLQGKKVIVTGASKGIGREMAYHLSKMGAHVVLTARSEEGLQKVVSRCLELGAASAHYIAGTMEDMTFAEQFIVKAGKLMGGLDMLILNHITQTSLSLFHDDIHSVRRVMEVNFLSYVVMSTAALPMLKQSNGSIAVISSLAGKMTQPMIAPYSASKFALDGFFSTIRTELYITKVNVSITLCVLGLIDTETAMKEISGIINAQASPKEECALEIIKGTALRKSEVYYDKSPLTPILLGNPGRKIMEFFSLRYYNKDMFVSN

SMILES: CC(C)[C@]1(C)SC(N[C@H]2C[C@H]3C[C@@H]2C[C@@H]3O)=NC1=O
- clearance [1]: 24.7 mL/min/kg
- concentration at 2 h [11]: 4670 nM
- inhibition in vivo at 30 mg/kg (Mus musculus [12]): 36%
- concentration at 4 h [13]: 1050 nM
- inhibition in vivo at 10 mg/kg (Mus musculus [14]): 31%
- concentration at 8 h [15]: 130 nM
- concentration at 4 h [16]: 820 nM
- concentration at 6 h [17]: 1710 nM
- inhibition in vivo at 30 mg/kg (Mus musculus [18]): 36%
- inhibition in vivo at 30 mg/kg (Mus musculus [19]): 46%
- concentration at 6 h [20]: 2020 nM
- bioavailability [4]: 58%
- concentration at 6 h [21]: 220 nM
- inhibition in vivo at 30 mg/kg (Mus musculus [22]): 51%
- bioavailability [6]: > 100%
- Vd [7]: 1.43 L/kg
- inhibition in vivo at 10 mg/kg (Mus musculus [23]): 38%
- concentration at 8 h [24]: 390 nM
- concentration at 6 h [25]: 380 nM
- clearance [8]: 7.33 mL/min/kg
- concentration at 2 h [26]: 4500 nM
- Ki [27]: 152 nM
- Vd [9]: 0.97 L/kg
- Cp(f) (Plasma [28]): 2100 nM
- fraction unbound at 4 h [29]: 0.591
- concentration at 2 h [30]: 980 nM
- half-life [10]: 5.72 h
- concentration at 8 h [31]: 580 nM
- concentration at 4 h [32]: 980 nM
- concentration at 2 h [33]: 19500 nM
- concentration at 8 h [34]: 190 nM
- concentration at 4 h [35]: 3590 nM
- half-life [36]: 2.17 h

SMILES: CC(C)(O)[C@]1(C)SC(N[C@H]2C[C@@H]3CC[C@H]2C3)=NC1=O
- bioavailability [4]: 53%
- clearance [8]: 32 mL/min/kg
- Vd [9]: 0.53 L/kg
- half-life [36]: 0.24 h

Results, then the compound that gave them:

- clearance [1]: 55.2 mL/min/kg
- fraction unbound at 4 h [2]: 0.099
- Kp (in vivo): 1.34
- half-life [3]: 12.2 h
- bioavailability [4]: 34%
- Cp(f) (Plasma [5]): 240 nM
- bioavailability [6]: 31%
- Vd [7]: 0.9 L/kg
- clearance [8]: 19.3 mL/min/kg
- Vd [9]: 1.53 L/kg
- half-life [10]: 3.32 h
SMILES: CC(C)[C@]1(C)SC(N[C@H]2C[C@@H]3CC[C@H]2C3)=NC1=O

- clearance [8]: 12.3 mL/min/kg
- Ki [27]: 181 nM
- Vd [9]: 1.43 L/kg
- half-life [36]: 2.41 h
SMILES: CC(C)[C@]1(C)SC(N[C@H]2C[C@H]3C[C@@H]2C[C@H]3O)=NC1=O

- Ki [27]: 230 nM
SMILES: CC(C)[C@]1(C)SC(N[C@H]2C[C@H]3C[C@@H]2CC3=O)=NC1=O

Source: ChEMBL document CHEMBL2021802, “Synthesis and Evaluation of the Metabolites of AMG 221, a Clinical Candidate for the Treatment of Type 2 Diabetes” (ACS Med Chem Lett, 2011)
